From ChEMBL document CHEMBL5143736, “Discovery and Optimization of a Synthetic Class of Nectin-4-Targeted CD137 Agonists for Immuno-oncology” (J Med Chem, 2022)

What was measured:
[1] = biological target: Tumor necrosis factor receptor superfamily member 9 (Homo sapiens, UniProt Q07011); assay: Binding affinity to human CD137 assessed as dissociation constant by surface plasmon resonance analysis
Procedure, shortened: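 Biacore T200 SPR, human CD137, 25 °C. Peptide series in PBS/0.05% Tween 20 with 0.5% DMSO: top 500 nM (threefold) or 10 μM (twofold), 6 further dilutions. Flow 90 μL/min, 60 s association, 100–600 s dissociation, glycine pH 2 regeneration. DMSO-corrected and double-referenced; kinetic fit gives ka, kd, KD.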

[2] = Half life in Sprague-Dawley rat at 2 mg/kg, iv by LC/MS/MS analysis; details: in vivo
PBMC [3] = assay: […] activity in human PBMC stimulated with anti-CD3-mediated CD137 expression in cocultured with […] cell line assessed as increase in secretion of IFN gamma incubated for 48 hrs by Luminex assay; format: functional, cell-based; details: DDE = dose-dependent effect
Procedure, shortened: (§1)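 Healthy-donor PBMCs were thawed into R10 medium and cocultured with HT1376 cells at 10:1 effector:target (1×10^5 PBMC:1×10^4 tumor cells per well). Soluble anti-CD3 OKT3 (100 ng/mL) was added on day 0, then compound, 37 °C, 5% CO2. Supernatant IFNγ and IL-2 taken at 24 and 48 h, measured by Luminex. Four-parameter fit, n = 3, repeated in multiple donors.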

PBMC [4] = assay: […] activity in human PBMC stimulated with anti-CD3-mediated CD137 expression in cocultured with […] cell line assessed as increase in secretion of IL2 incubated for 48 hrs by Luminex assay; format: functional, cell-based; details: DDE = dose-dependent effect; procedure, shortened: as §1

Sequence of Tumor necrosis factor receptor superfamily member 9 (Q07011 whole entry): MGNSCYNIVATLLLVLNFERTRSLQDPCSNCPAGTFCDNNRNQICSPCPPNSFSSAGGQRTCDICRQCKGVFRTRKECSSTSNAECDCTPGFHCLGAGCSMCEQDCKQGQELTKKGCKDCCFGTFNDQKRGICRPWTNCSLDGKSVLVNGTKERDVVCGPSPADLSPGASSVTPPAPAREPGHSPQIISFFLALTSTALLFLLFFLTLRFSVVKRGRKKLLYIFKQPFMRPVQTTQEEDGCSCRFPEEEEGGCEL

Structure (SMILES) | Kd [1] [µM] | half-life [2] [min] | Activity (PBMC [3]) | Activity (PBMC [4])
CCCC[C@@H]1NC(=O)[C@H](Cc2ccc(O)cc2)NC(=O)[C@@H]2CCCN2C(=O)[C@H](CCC(=O)O)NC(=O)[C@H](C)NC(=O)[C@H](Cc2ccccc2)NC(=O)[C@@H]2CSCCC(=O)N3CN(CN(C3)C(=O)CCSC[C@H](NC(C)=O)C(=O)N[C@@H](CC(C)(C)C)C(=O)N3CCC[C@H]3C(=O)N[C@@H](CCC(=O)O)C(=O)N[C@H](CCCCNC(=O)CCc3cn(CCOCCOCCOCCOCCOCCC(=O)N[C@H]4CSCCC(=O)N5CN6CN(C5)C(=O)CCSC[C@H](NC(=O)[C@@H](CC(=O)O)NC(=O)[C@H](Cc5cccc7ccccc57)NC(=O)[C@@H]5CCCN5C4=O)C(=O)N[C@@H](CCSC)C(=O)N[C@@H](CCCCNC(=N)N)C(=O)N[C@@H](CC(=O)O)C(=O)N[C@@H](Cc4c[nH]c5ccccc45)C(=O)N[C@@H](CO)C(=O)N[C@@H]([C@@H](C)O)C(=O)N4CCC[C@H]4C(=O)N4C[C@H](O)C[C@H]4C(=O)N[C@@H](Cc4c[nH]c5ccccc45)C(=O)N[C@H](C(N)=O)CSCCC6=O)nn3)C(=O)N3CCC[C@H]3C(=O)N[C@@H](Cc3ccc(O)cc3)C(=O)N2)C(=O)CCSC[C@@H](C(N)=O)NC1=O | 2.37 | – | – | –
CCCC[C@@H]1NC(=O)[C@H](Cc2ccc(O)cc2)NC(=O)[C@@H]2CCCN2C(=O)[C@H](CC(=O)O)NC(=O)[C@H](C)NC(=O)[C@H](Cc2ccccc2)NC(=O)[C@@H]2CSCCC(=O)N3CN(CN(C3)C(=O)CCSC[C@@H](C(=O)N[C@@H](CNC(=O)CCOCCOCCOCCOCCOCCn3cc(CCC(=O)N[C@H]4CSCCC(=O)N5CN6CN(C5)C(=O)CCSC[C@H](NC(=O)[C@@H](CC(=O)O)NC(=O)[C@H](Cc5cccc7ccccc57)NC(=O)[C@@H]5CCCN5C4=O)C(=O)N[C@@H](CCSC)C(=O)N[C@@H](CCCCNC(=N)N)C(=O)N[C@@H](CC(=O)O)C(=O)N[C@@H](Cc4c[nH]c5ccccc45)C(=O)N[C@@H](CO)C(=O)N[C@@H]([C@@H](C)O)C(=O)N4CCC[C@H]4C(=O)N4C[C@H](O)C[C@H]4C(=O)N[C@@H](Cc4c[nH]c5ccccc45)C(=O)N[C@H](C(N)=O)CSCCC6=O)nn3)C(N)=O)NC1=O)C(=O)CCSC[C@H](NC(C)=O)C(=O)N[C@@H](CC(C)(C)C)C(=O)N1CCC[C@H]1C(=O)N[C@@H](CCC(=O)O)C(=O)N[C@H](C)C(=O)N1CCC[C@H]1C(=O)N[C@@H](Cc1ccc(O)cc1)C(=O)N2 | – | 57.6 | – | –
CCCC[C@@H]1NC(=O)[C@H](Cc2ccc(O)cc2)NC(=O)[C@@H]2CCCN2C(=O)[C@H](CC(=O)O)NC(=O)[C@H](C)NC(=O)[C@H](Cc2ccccc2)NC(=O)[C@@H]2CSCCC(=O)N3CN(CN(C3)C(=O)CCSC[C@@H](C(=O)N[C@@H](CNC(=O)CCc3cn(CCOCCOCCOCCOCCOCCOCCOCCOCCOCCOCCOCCOCCC(=O)NCCC(=O)N(C)CC(=O)N(C)CC(=O)N(C)CC(=O)N(C)CC(=O)N(C)CC(=O)N(C)CC(=O)N(C)CC(=O)N(C)CC(=O)N(C)CC(=O)N(C)CC(=O)N[C@H]4CSCCC(=O)N5CN6CN(C5)C(=O)CCSC[C@H](NC(=O)[C@@H](CC(=O)O)NC(=O)[C@H](Cc5cccc7ccccc57)NC(=O)[C@@H]5CCCN5C4=O)C(=O)N[C@H](CCSC)C(=O)N[C@@H](CCCCNC(=N)N)C(=O)N[C@H](CC(=O)O)C(=O)N[C@@H](Cc4c[nH]c5ccccc45)C(=O)N[C@@H](CO)C(=O)N[C@@H]([C@H](C)O)C(=O)N4CCC[C@H]4C(=O)N4C[C@H](O)C[C@H]4C(=O)N[C@@H](Cc4c[nH]c5ccccc45)C(=O)N[C@H](C(N)=O)CSCCC6=O)nn3)C(N)=O)NC1=O)C(=O)CCSC[C@H](NC(C)=O)C(=O)N[C@@H](CC(C)(C)C)C(=O)N1CCC[C@H]1C(=O)N[C@@H](CCC(=O)O)C(=O)N[C@@H](C)C(=O)N1CCC[C@H]1C(=O)N[C@@H](Cc1ccc(O)cc1)C(=O)N2 | – | 21.6 | Dde | Dde
